# Measurements reported in ChEMBL document CHEMBL4808214, “Structure-activity relationship studies in substituted sulfamoyl benzamidothiazoles that prolong NF-κB activation” (Bioorg Med Chem, 2021).
# Tested on: THP-1
# Test: Cytotoxicity against human THP-1 cells assessed as cell viability at 5 uM measured after 18 hrs by MTT assay relative to control
# Assay type: cell-based
# Settings: thp-1, 18 h
# How it was run: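 THP-1 cells were plated at 10^5/well in RPMI with 10% FBS and penicillin/streptomycin, then given compound at 5 μM final (0.5% DMSO) for 18 h. MTT at 0.5 mg/mL was added for 4–6 h, followed by SDS/HCl lysis buffer overnight. Absorbance was read at 570 nm against a 650 nm reference. Viability was normalized to DMSO as 100%.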
row,SMILES,Activity [%]
1,Cc1ccc(-c2csc(NC(=O)c3ccc(S(=O)(=O)N4CCCCC4)cc3)n2)c(C)c1,102
2,C#Cc1ccc(C)c(-c2csc(NC(=O)c3ccc(S(=O)(=O)N4CCCCC4)cc3)n2)c1,92
3,CCN(c1ccccc1)S(=O)(=O)c1ccc(C(=O)Nc2nc(-c3cc(C)ccc3C)cs2)cc1,81
4,CCCc1csc(NC(=O)c2ccc(S(=O)(=O)N3CCCCC3)cc2)n1,115
5,Cc1ccc(C)c(-c2nc(NC(=O)c3ccc(S(=O)(=O)N4CCCCC4)cc3)sc2N2CCCCC2)c1,89
6,CCCC#Cc1sc(NC(=O)c2ccc(S(=O)(=O)N3CCC(CCC)CC3)cc2)nc1-c1cc(C)ccc1Br,97
7,Cc1ccc(Br)cc1-c1csc(NC(=O)c2ccc(S(=O)(=O)N3CCCCC3)cc2)n1,91
8,Cc1ccc(C)c(-c2ccc(NC(=O)c3ccc(S(=O)(=O)N4CCCCC4)cc3)nc2)c1,93
9,Cc1ccc(C)c(Cc2csc(NC(=O)c3ccc(S(=O)(=O)N4CCCCC4)cc3)n2)c1,100
10,CCCN(CC)S(=O)(=O)c1ccc(C(=O)Nc2nc(-c3cc(C)ccc3C)cs2)cc1,104
11,Cc1ccc(C)c(-c2csc(NC(=O)c3ccc(S(=O)(=O)C4CCCCC4)cc3)n2)c1,82
12,CCc1ccc(C)c(-c2csc(NC(=O)c3ccc(S(=O)(=O)N4CCCCC4)cc3)n2)c1,102
13,Cc1ccc2c(c1)-c1nc(NC(=O)c3ccc(S(=O)(=O)N4CCCCC4)cc3)sc1CC2,95
14,CC(C)(C)Cc1csc(NC(=O)c2ccc(S(=O)(=O)N3CCCCC3)cc2)n1,116
15,O=C(Nc1nc(-c2cccc3ccccc23)cs1)c1ccc(S(=O)(=O)N2CCCCC2)cc1,93
16,CCc1csc(NC(=O)c2ccc(S(=O)(=O)N3CCCCC3)cc2)n1,120
17,Cc1ccc(C)c(-c2csc(NC(=O)c3ccc(S(=O)(=O)N4CCN(C(=O)OC(C)(C)C)CC4)cc3)n2)c1,132
18,Cc1ccc(C)c(-c2csc(C(=O)Nc3ccc(S(=O)(=O)N4CCCCC4)cc3)n2)c1,91
19,Cc1ccc(C)c(-c2csc(N(C)C(=O)c3ccc(S(=O)(=O)N4CCCCC4)cc3)n2)c1,97
20,CCC#Cc1sc(NC(=O)c2ccc(S(=O)(=O)N3CCCCC3)cc2)nc1-c1cc(C)ccc1C,103
21,CCOC1CCN(S(=O)(=O)c2ccc(C(=O)Nc3nc(-c4cc(C)ccc4C)cs3)cc2)CC1,117
22,CCCN(CCC)S(=O)(=O)c1ccc(C(=O)Nc2nc(-c3cc(C)ccc3C)cs2)cc1,96
23,Cc1ccc(C)c(-c2ccc(NC(=O)c3ccc(S(=O)(=O)N4CCCCC4)cc3)cn2)c1,93
24,Cc1ccc(C)c(-c2csc(NS(=O)(=O)c3ccc(C(=O)N4CCCCC4)cc3)n2)c1,69
25,Cc1ccc(C)c(-c2csc(NCc3ccc(S(=O)(=O)N4CCCCC4)cc3)n2)c1,85
26,Cc1ccc(C)c(-c2csc(NC(=O)c3ccc(S(=O)(=O)N4CCNCC4)cc3)n2)c1,121
27,Cc1ccc(C)c(-c2csc(NC(=O)c3cccc(C(=O)N4CCCCC4)c3)n2)c1,88
28,Cc1ccc(C)c(-c2csc(NC(=O)c3ccc(S(=O)(=O)N4CCCCC4)cc3Cl)n2)c1,87

row,SMILES,Activity [%]
1,C#CCN(C(=O)c1ccc(S(=O)(=O)N2CCCCC2)cc1)c1nc(-c2cc(C)ccc2C)cs1,102
2,C#Cc1sc(NC(=O)c2ccc(S(=O)(=O)N3CCCCC3)cc2)nc1-c1cc(C)ccc1C,111
3,CCCC#Cc1sc(NC(=O)c2ccc(S(=O)(=O)N3CCCCC3)cc2)nc1-c1cc(C)ccc1Br,95
4,Cc1ccc(C)c(-c2csc(NC(=O)c3ccc(S(=O)(=O)N4CCCCC4)s3)n2)c1,97
5,Cc1ccc(C)c(-c2csc(NC(=O)c3ccc(C(=O)N4CCCCC4)cc3)n2)c1,88
6,Cc1ccc2c(c1)-c1nc(NC(=O)c3ccc(S(=O)(=O)N4CCCCC4)cc3)sc1C2,89
7,Cc1cccc(-c2csc(NC(=O)c3ccc(S(=O)(=O)N4CCCCC4)cc3)n2)c1C,103
8,CCCC#Cc1sc(NC(=O)c2ccc(S(=O)(=O)N3CCC(CCC)CC3)cc2)nc1-c1cc(C)ccc1C,102
9,Cc1cccc(-c2csc(NC(=O)c3ccc(S(=O)(=O)N4CCCCC4)cc3)n2)c1,98
10,CCCC1CCN(S(=O)(=O)c2ccc(C(=O)Nc3nc(-c4cc(C)ccc4Br)cs3)cc2)CC1,97
11,Cc1ccc(C)c(-c2csc(NC(=O)c3ccc(S(=O)(=O)N4CCCCC4)c(N)c3)n2)c1,92
12,Cc1ccccc1-c1csc(NC(=O)c2ccc(S(=O)(=O)N3CCCCC3)cc2)n1,98
13,Cc1ccc(C)c(-c2nnc(NC(=O)c3ccc(S(=O)(=O)N4CCCCC4)cc3)s2)c1,90
14,Cc1ccc(C)c(-c2nc(NC(=O)c3ccc(S(=O)(=O)N4CCCCC4)cc3)sc2C)c1,97
15,Cc1ccc(C)c(-c2cnc(NC(=O)c3ccc(S(=O)(=O)N4CCCCC4)cc3)s2)c1,101
16,Cc1csc(NC(=O)c2ccc(S(=O)(=O)N3CCCCC3)cc2)n1,108
17,Cc1ccc(C)c(-c2csc(NC(=O)c3ccc(S(=O)(=O)N4CCCCC4)c([N+](=O)[O-])c3)n2)c1,93
18,CCOc1sc(NC(=O)c2ccc(S(=O)(=O)N3CCCCC3)cc2)nc1-c1cc(C)ccc1C,104
19,CCN(CC)c1sc(NC(=O)c2ccc(S(=O)(=O)N3CCCCC3)cc2)nc1-c1cc(C)ccc1C,94
20,Cc1ccc(C)c(-c2csc(NC(=O)c3ccc(S(=O)(=O)N4CCCCC4)c(Cl)c3)n2)c1,88
21,Cc1ccc(C)c(-c2nc(NC(=O)c3ccc(S(=O)(=O)N4CCCCC4)cc3)sc2-c2ccco2)c1,106
22,Cc1ccc(C)c(-c2nc(NC(=O)c3ccc(S(=O)(=O)N4CCCCC4)cc3)sc2Br)c1,84
23,Cc1ccc(C)c(-c2csc(NC(=O)c3ccc(S(=O)(=O)NC4CCCCC4)cc3)n2)c1,91
24,Cc1ccc(C)c(-c2cccc(NC(=O)c3ccc(S(=O)(=O)N4CCCCC4)cc3)n2)c1,94
25,CCCN1CCN(S(=O)(=O)c2ccc(C(=O)Nc3nc(-c4cc(C)ccc4C)cs3)cc2)CC1,80
26,Cc1ccc(C)c(-c2csc(NC(=O)c3ccc(SC4CCCCC4)cc3)n2)c1,85
27,Cc1ccc(C)c(-c2csc(NC(=O)c3ccc(S(=O)(=O)N4CCCCC4)nc3)n2)c1,89

# Target: Nuclear factor NF-kappa-B complex (Homo sapiens) (UniProt Q00653+P19838+Q04206)
# Sequence (P19838 whole entry, looked up): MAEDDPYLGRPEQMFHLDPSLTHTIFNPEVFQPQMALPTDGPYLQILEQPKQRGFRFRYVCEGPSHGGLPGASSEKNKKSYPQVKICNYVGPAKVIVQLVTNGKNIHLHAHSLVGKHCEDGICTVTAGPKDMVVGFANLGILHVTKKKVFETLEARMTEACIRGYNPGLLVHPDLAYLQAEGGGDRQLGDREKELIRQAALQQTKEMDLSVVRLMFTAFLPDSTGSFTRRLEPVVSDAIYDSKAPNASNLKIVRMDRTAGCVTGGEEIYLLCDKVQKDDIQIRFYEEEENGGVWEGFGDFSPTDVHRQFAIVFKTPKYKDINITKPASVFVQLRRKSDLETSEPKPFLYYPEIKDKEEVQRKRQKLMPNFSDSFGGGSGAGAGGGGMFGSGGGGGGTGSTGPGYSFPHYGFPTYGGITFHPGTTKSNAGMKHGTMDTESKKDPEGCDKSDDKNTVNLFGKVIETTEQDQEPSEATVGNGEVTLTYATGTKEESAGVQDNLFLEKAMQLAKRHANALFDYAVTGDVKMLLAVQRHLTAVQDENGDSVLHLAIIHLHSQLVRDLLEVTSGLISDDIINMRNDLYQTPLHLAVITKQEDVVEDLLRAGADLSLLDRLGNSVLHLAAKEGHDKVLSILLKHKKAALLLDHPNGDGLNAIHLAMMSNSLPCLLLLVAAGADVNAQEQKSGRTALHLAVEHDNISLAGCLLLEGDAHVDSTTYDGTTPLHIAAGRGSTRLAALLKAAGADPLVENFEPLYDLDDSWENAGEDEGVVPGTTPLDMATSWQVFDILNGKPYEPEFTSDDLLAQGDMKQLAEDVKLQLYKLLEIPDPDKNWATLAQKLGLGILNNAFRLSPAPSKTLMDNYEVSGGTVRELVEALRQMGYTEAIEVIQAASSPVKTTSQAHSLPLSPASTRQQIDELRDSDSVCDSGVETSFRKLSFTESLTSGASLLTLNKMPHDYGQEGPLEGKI
# Sequence (Q00653 whole entry, looked up): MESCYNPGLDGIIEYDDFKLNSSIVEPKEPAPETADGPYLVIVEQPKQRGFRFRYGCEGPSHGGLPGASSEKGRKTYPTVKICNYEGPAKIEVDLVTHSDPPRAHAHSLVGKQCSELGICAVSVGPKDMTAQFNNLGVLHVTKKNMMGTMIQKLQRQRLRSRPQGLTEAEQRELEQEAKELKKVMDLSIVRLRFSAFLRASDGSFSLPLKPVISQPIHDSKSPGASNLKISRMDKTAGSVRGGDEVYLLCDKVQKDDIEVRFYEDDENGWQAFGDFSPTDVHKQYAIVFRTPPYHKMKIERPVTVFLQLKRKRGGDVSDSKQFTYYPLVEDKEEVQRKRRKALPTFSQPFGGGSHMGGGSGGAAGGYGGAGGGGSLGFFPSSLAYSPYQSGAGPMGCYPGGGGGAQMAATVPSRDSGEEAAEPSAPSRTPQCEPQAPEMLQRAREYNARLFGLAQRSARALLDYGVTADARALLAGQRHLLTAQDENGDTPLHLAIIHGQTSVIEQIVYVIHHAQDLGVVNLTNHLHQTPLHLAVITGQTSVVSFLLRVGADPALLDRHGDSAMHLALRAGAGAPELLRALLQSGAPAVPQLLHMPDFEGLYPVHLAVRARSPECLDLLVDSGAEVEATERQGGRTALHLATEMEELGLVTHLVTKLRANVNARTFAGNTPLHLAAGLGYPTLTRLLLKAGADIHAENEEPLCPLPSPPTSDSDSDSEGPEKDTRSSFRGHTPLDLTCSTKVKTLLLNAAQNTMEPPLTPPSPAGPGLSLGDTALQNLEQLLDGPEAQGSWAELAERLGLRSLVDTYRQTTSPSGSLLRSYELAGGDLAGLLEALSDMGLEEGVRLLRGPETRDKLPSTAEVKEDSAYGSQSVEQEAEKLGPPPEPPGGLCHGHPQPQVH
# Sequence (Q04206 whole entry, looked up): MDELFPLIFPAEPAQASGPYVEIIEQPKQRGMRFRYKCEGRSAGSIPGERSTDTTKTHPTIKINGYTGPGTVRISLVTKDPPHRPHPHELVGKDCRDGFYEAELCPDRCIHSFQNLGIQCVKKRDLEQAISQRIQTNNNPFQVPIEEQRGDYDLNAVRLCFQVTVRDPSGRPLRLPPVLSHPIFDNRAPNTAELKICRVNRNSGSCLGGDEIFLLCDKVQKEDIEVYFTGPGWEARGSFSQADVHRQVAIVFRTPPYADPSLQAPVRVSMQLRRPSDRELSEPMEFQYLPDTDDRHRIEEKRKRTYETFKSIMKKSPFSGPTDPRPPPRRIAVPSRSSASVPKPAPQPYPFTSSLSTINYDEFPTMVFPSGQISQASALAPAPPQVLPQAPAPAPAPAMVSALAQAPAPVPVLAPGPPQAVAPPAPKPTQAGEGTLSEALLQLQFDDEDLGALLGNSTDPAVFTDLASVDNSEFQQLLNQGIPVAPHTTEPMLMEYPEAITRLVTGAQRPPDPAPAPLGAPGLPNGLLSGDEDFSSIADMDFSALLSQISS
# Test: Activation of NF-kappaB in human THP1-Blue NF-kappaB cells co-expressing NFkappaB-inducible SEAP assessed as increase in SEAP activity at 5 uM measured after 20 hrs by quanti-blue based colorimetric assay relative to control
# Assay type: cell-based
# Settings: filed as activator
# How it was run: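 THP1-Blue NF-κB reporter cells plated at 10^5/well in RPMI with 10% FBS, penicillin/streptomycin and Normocin. Compound added at 5 μM final (0.5% DMSO), then incubated 20 h. Secreted SEAP in the supernatant was read colorimetrically with QuantiBlue at 630 nm. Two-point normalization set vehicle (0.5% DMSO) as 100% and a reference activator as 200%.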
row,SMILES,Activity [%]
1,Cc1ccc(-c2csc(NC(=O)c3ccc(S(=O)(=O)N4CCCCC4)cc3)n2)c(C)c1,98
2,C#Cc1ccc(C)c(-c2csc(NC(=O)c3ccc(S(=O)(=O)N4CCCCC4)cc3)n2)c1,101
3,CCN(c1ccccc1)S(=O)(=O)c1ccc(C(=O)Nc2nc(-c3cc(C)ccc3C)cs2)cc1,105
4,Cc1ccc(C)c(-c2nc(NC(=O)c3ccc(S(=O)(=O)N4CCCCC4)cc3)sc2N2CCCCC2)c1,99
5,CCCC#Cc1sc(NC(=O)c2ccc(S(=O)(=O)N3CCC(CCC)CC3)cc2)nc1-c1cc(C)ccc1Br,111
6,Cc1ccc(Br)cc1-c1csc(NC(=O)c2ccc(S(=O)(=O)N3CCCCC3)cc2)n1,207
7,Cc1ccc(C)c(Cc2csc(NC(=O)c3ccc(S(=O)(=O)N4CCCCC4)cc3)n2)c1,101
8,CCCN(CC)S(=O)(=O)c1ccc(C(=O)Nc2nc(-c3cc(C)ccc3C)cs2)cc1,183
9,CCc1ccc(C)c(-c2csc(NC(=O)c3ccc(S(=O)(=O)N4CCCCC4)cc3)n2)c1,203
10,Cc1ccc2c(c1)-c1nc(NC(=O)c3ccc(S(=O)(=O)N4CCCCC4)cc3)sc1CC2,114
11,CC(C)(C)Cc1csc(NC(=O)c2ccc(S(=O)(=O)N3CCCCC3)cc2)n1,101
12,O=C(Nc1nc(-c2cccc3ccccc23)cs1)c1ccc(S(=O)(=O)N2CCCCC2)cc1,198
13,Cc1ccc(C)c(-c2csc(NC(=O)c3ccc(S(=O)(=O)N4CCN(C(=O)OC(C)(C)C)CC4)cc3)n2)c1,101
14,CCSc1sc(NC(=O)c2ccc(S(=O)(=O)N3CCCCC3)cc2)nc1-c1cc(C)ccc1C,103
15,Cc1ccc(C)c(-c2csc(C(=O)Nc3ccc(S(=O)(=O)N4CCCCC4)cc3)n2)c1,99
16,Cc1ccc(C)c(-c2csc(N(C)C(=O)c3ccc(S(=O)(=O)N4CCCCC4)cc3)n2)c1,101
17,CCC#Cc1sc(NC(=O)c2ccc(S(=O)(=O)N3CCCCC3)cc2)nc1-c1cc(C)ccc1C,264
18,CCOC1CCN(S(=O)(=O)c2ccc(C(=O)Nc3nc(-c4cc(C)ccc4C)cs3)cc2)CC1,201
19,CCCN(CCC)S(=O)(=O)c1ccc(C(=O)Nc2nc(-c3cc(C)ccc3C)cs2)cc1,167
20,Cc1ccc(C)c(-c2csc(NS(=O)(=O)c3ccc(C(=O)N4CCCCC4)cc3)n2)c1,103
21,Cc1ccc(C)c(-c2csc(NCc3ccc(S(=O)(=O)N4CCCCC4)cc3)n2)c1,99
22,Cc1ccc(C)c(-c2csc(NC(=O)c3ccc(S(=O)(=O)N4CCNCC4)cc3)n2)c1,101

row,SMILES,Activity [%]
1,Cc1ccc(C)c(-c2csc(NC(=O)c3ccc(S(=O)(=O)N4CCCCC4)cc3Cl)n2)c1,127
2,C#Cc1sc(NC(=O)c2ccc(S(=O)(=O)N3CCCCC3)cc2)nc1-c1cc(C)ccc1C,118
3,CCCC#Cc1sc(NC(=O)c2ccc(S(=O)(=O)N3CCCCC3)cc2)nc1-c1cc(C)ccc1Br,202
4,Cc1ccc(C)c(-c2csc(NC(=O)c3ccc(S(=O)(=O)N4CCCCC4)s3)n2)c1,103
5,Cc1ccc(C)c(-c2csc(NC(=O)c3ccc(C(=O)N4CCCCC4)cc3)n2)c1,99
6,Cc1ccc2c(c1)-c1nc(NC(=O)c3ccc(S(=O)(=O)N4CCCCC4)cc3)sc1C2,109
7,Cc1cccc(-c2csc(NC(=O)c3ccc(S(=O)(=O)N4CCCCC4)cc3)n2)c1C,179
8,CCCC#Cc1sc(NC(=O)c2ccc(S(=O)(=O)N3CCC(CCC)CC3)cc2)nc1-c1cc(C)ccc1C,112
9,CCCCN(CCCC)S(=O)(=O)c1ccc(C(=O)Nc2nc(-c3cc(C)ccc3C)cs2)cc1,102
10,CCCC1CCN(S(=O)(=O)c2ccc(C(=O)Nc3nc(-c4cc(C)ccc4Br)cs3)cc2)CC1,191
11,Cc1ccc(C)c(-c2csc(NC(=O)c3ccc(S(=O)(=O)N4CCCCC4)c(N)c3)n2)c1,125
12,Cc1ccc(-c2csc(NC(=O)c3ccc(S(=O)(=O)N4CCCCC4)cc3)n2)cc1C,98
13,Cc1ccc(C)c(-c2nc(NC(=O)c3ccc(S(=O)(=O)N4CCCCC4)cc3)sc2C)c1,159
14,Cc1ccc(C)c(-c2cnc(NC(=O)c3ccc(S(=O)(=O)N4CCCCC4)cc3)s2)c1,99
15,Cc1ccc(C)c(-c2csc(NC(=O)c3ccc(S(=O)(=O)N4CCCCC4)c([N+](=O)[O-])c3)n2)c1,115
16,CCOc1sc(NC(=O)c2ccc(S(=O)(=O)N3CCCCC3)cc2)nc1-c1cc(C)ccc1C,102
17,CCN(CC)c1sc(NC(=O)c2ccc(S(=O)(=O)N3CCCCC3)cc2)nc1-c1cc(C)ccc1C,99
18,Cc1ccc(C)c(-c2csc(NC(=O)c3ccc(S(=O)(=O)N4CCCCC4)c(Cl)c3)n2)c1,223
19,Cc1ccc(C)c(-c2nc(NC(=O)c3ccc(S(=O)(=O)N4CCCCC4)cc3)sc2Br)c1,133
20,Cc1ccc(C)c(-c2nc(NC(=O)c3ccc(S(=O)(=O)N4CCCCC4)cc3)sc2-c2ccccc2)c1,99
21,COc1cc(S(=O)(=O)N2CCCCC2)ccc1C(=O)Nc1nc(-c2cc(C)ccc2C)cs1,99
22,COc1cc(C(=O)Nc2nc(-c3cc(C)ccc3C)cs2)ccc1S(=O)(=O)N1CCCCC1,99
